{"source": "paper PMC6001687", "about": "(The Journal of Dermatology, 2018)", "key": {"[1]": {"experiment": "Plasma pharmacokinetics after topical application, QBX1‐2 study", "format": "in vivo, human", "in_short": "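Japanese healthy male volunteers or adult atopic dermatitis patients; 5 g ointment to back skin or eczematous areas, either once (removed at 24 h) or twice daily at 12-h intervals for 7 days. Plasma at 0–48 h after single dose; repeated dosing on days 1 and 7 at 0–24 h after morning dose, plus day-4 trough. LC-MS/MS, LLOQ 1 ng/mL (below set to zero); non-compartmental. Tmax as median.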"}, "[2]": {"experiment": "Urine pharmacokinetics after topical application, QBX1‐2 study", "format": "in vivo, human", "in_short": "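Adult atopic dermatitis patients; 5 g ointment to eczematous areas twice daily for 7 days. On day 7, urine collected at 0–4, 4–8, 8–12 and 12–24 h, assayed by LC-MS/MS (LLOQ 25 ng/mL). Amount excreted = sum over intervals of concentration × urine volume. Renal clearance = amount excreted ÷ plasma AUCtau (12-h dosing interval, non-compartmental).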"}, "JAK1": {"test_system": "JAK1", "conditions": "read-out: half maximal inhibitory concentration, JAK1; cited from earlier work"}, "JAK2": {"test_system": "JAK2", "conditions": "read-out: half maximal inhibitory concentration, JAK2; cited from earlier work"}, "JAK3": {"test_system": "JAK3", "conditions": "read-out: half maximal inhibitory concentration, JAK3; cited from earlier work"}, "Tyk2": {"test_system": "Tyk2", "conditions": "read-out: half maximal inhibitory concentration, Tyk2; cited from earlier work"}, "[3]": {"conditions": "p.o. administration; ref data not published; cited from earlier work"}}, "note": "Values joined by “and” are separate entries in the source; they are usually repeats but may differ in a detail not shown here. Equal values may be shown once.", "data": [{"smiles": "C[C@H]1CN(C(=O)CC#N)[C@]12CCN(c1ncnc3[nH]ccc13)C2", "note": "[JTE‐052]", "values": [{"measurement": "AUC(0-t)", "setting": "[1]; human, plasma, topical, 5 g of 3% ointment", "value": 77, "unit": "ng·h/mL"}, {"measurement": "Tmax", "setting": "[1]; human, plasma, topical, 5 g of 3% ointment twice daily", "value": 4, "unit": "h"}, {"measurement": "JTE‐052 plasma concentrations", "setting": "[1]; part 2, AD patients, single application of 1% JTE‐052 ointment, all subjects (n = 6)", "value": "[…]"}, {"measurement": "JTE‐052 plasma concentrations", "setting": "[1]; part 3, AD patients, repeated application of 1% JTE‐052 ointment twice daily for 7 days (n = 8)", "value": "[…]"}, {"measurement": "JTE‐052 plasma concentrations", "setting": "[1]; part 3, AD patients, repeated application of 3% JTE‐052 ointment twice daily for 7 days (n = 7), considering trough samples", "value": "[…]"}, {"measurement": "CL renal", "setting": "[2]; human, urine and plasma, topical, 5 g of 3% ointment twice daily", "value": 330, "unit": "mL/min"}, {"measurement": "fe (fraction excreted into urine to the applied dose)", "setting": "[2]; part 1, healthy volunteers, single application of 3% JTE‐052 ointment, 0–48‐h interval, n = 6", "value": "0.016% and 0.016 ± 0.007%"}, {"measurement": "fe (fraction excreted into urine to the applied dose)", "setting": "[2]; part 2, AD patients, single application of 1% JTE‐052 ointment, 0–48‐h interval, n = 6", "value": "0.382% and 0.382 ± 0.341%"}, {"measurement": "fe (fraction excreted into urine to the applied dose)", "setting": "[2]; part 2, AD patients, single application of 3% JTE‐052 ointment, 0–48‐h interval, n = 5", "value": "0.406% and 0.406 ± 0.508%"}, {"measurement": "fe (fraction excreted into urine to the applied dose)", "setting": "[2]; part 3, AD patients, repeated application of 1% JTE‐052 ointment, day 7 after the morning application, 0–12‐h interval, n = 8", "value": "0.191% and 0.191 ± 0.174%"}, {"measurement": "fe (fraction excreted into urine to the applied dose)", "setting": "[2]; part 3, AD patients, repeated application of 3% JTE‐052 ointment, day 7 after the morning application, 0–12‐h interval, n = 7", "value": "0.289% and 0.289 ± 0.136%"}, {"measurement": "IC50", "setting": "JAK1", "value": "[…]"}, {"measurement": "IC50", "setting": "JAK2", "value": "[…]"}, {"measurement": "IC50", "setting": "JAK3", "value": "[…]"}, {"measurement": "IC50", "setting": "Tyk2", "value": "[…]"}, {"measurement": "half‐life", "setting": "[3]", "value": "~ 4 h"}]}]}
